Measurements published in ChEMBL document CHEMBL5244268, “Preventing Candida albicans biofilm formation using aromatic-rich piperazines” (Bioorg Med Chem, 2020).
In brackets after ≈: the same amount, converted by molar mass. Activity calls are given as the source filed them. The rule behind the calls is not given here.

Columns and labels:
Candida albicans [1] = assay: Antibiofilm activity against Candida albicans ATCC 28366 assessed as disruption of preformed biofilm incubated for 12 hrs by crystal violet staining based absorbance spectrometry analysis; format: functional, organism-based
Summary of the method: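 Mature biofilms grown 36 to 48 h in Sabouraud pH 7.0 without compound; medium and free cells removed, rinsed with 50 mM PBS pH 7.0, then two-fold serial dilutions in PBS added for 12 h at 37 °C. Residual biofilm stained with crystal violet, dye released in 75% ethanol, A550 read. PBS-treated biofilms as controls.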

Candida albicans [2] = assay: Antibiofilm activity against Candida albicans ATCC 28366 incubated for 24 to 48 hrs by crystal violet staining based absorbance spectrometry analysis; format: functional, organism-based; conditions: time 24-48 hrs
Summary of the method: (§1)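 Overnight cultures (37 °C, aerobic, Sabouraud pH 7.0) adjusted to OD660 0.2, mixed 1:1 with two-fold serial dilutions in medium and incubated at 37 °C. Biofilm stained with crystal violet, dye released in 75% ethanol, A550 read. Growth relative to compound-free wells (100%) after blank subtraction. At least two independent experiments in triplicate, t test.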

Candida albicans [3] = assay: Antifungal activity against Candida albicans ATCC 28366 assessed as reduction in fungal growth incubated for 24 hrs by plate count determination; format: functional, organism-based
Candida albicans [4] = assay: Antibiofilm activity against Candida albicans ATCC 28366 at up to 96 ug/ml incubated for 24 to 48 hrs by crystal violet staining based absorbance spectrometry analysis; format: functional, organism-based; conditions: dose <= 96.0 µg/ml, time 24-48 hrs; summary of the method: as §1
Candida albicans [5] = assay: Antibiofilm activity against Candida albicans ATCC 28366 assessed as inhibition of biofilm formation at 2 ug/ml incubated for 24 to 48 hrs by crystal violet staining based absorbance spectrometry analysis; format: functional, organism-based; conditions: dose 2.0 µg/ml, time 24-48 hrs; summary of the method: as §1
Candida albicans [6] = assay: Antifungal activity against Candida albicans ATCC 28366 assessed as inhibition of fungal growth incubated for 24 hrs by plate count determination; format: functional
Summary of the method: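 Biofilm-assay setup (Sabouraud pH 7.0, inoculum OD660 0.2, serial two-fold dilutions, 37 °C). […] Highest value kept when replicates differ. At least two independent experiments in triplicate.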

Candida albicans [7] = assay: Fungicidal activity against Candida albicans ATCC 28366 assessed as prevention of colony formation incubated for 24 hrs; format: functional

`Oc1ccc(C[C@H]2CN[C@@H](Cc3ccccc3)CN2)cc1` was tested, and the Activity (Candida albicans [1]) was “inactive”, the Activity (Candida albicans [2]) was “inactive” and the Activity (Candida albicans [3]) was “inactive”.

In the case of `c1ccc(C[C@H]2CN[C@@H](Cc3ccccc3)CN2)cc1`, the Activity (Candida albicans [4]) is reported as “inactive” and the Activity (Candida albicans [1]) is reported as “inactive”.

With `c1ccc(COc2ccc(C[C@@H]3CN[C@H](Cc4ccc(OCc5ccccc5)cc4)CN3)cc2)cc1` the inhibition (Candida albicans [5]) was “Active”, the MIC (Candida albicans [6]) was 24 µg/mL (≈ 50.1 µM) and the MFC (Candida albicans [7]) was 24 µg/mL (≈ 50.1 µM). The Activity (Candida albicans [1]) was “inactive”.

`CN1C[C@H](Cc2ccccc2)N(C)C[C@@H]1Cc1ccccc1` was tested, and the Activity (Candida albicans [4]) was “inactive”.

`CN1C[C@H](Cc2ccc(OCc3ccccc3)cc2)N(C)C[C@@H]1Cc1ccc(OCc2ccccc2)cc1` was tested, and the Activity (Candida albicans [2]) was “inactive” and the Activity (Candida albicans [3]) was “inactive”.

For `CN1C[C@H](Cc2ccc(O)cc2)N(C)C[C@@H]1Cc1ccc(O)cc1`, the Activity (Candida albicans [2]) was “inactive” and the Activity (Candida albicans [3]) was “inactive”.

`c1ccc(C[C@H]2CN[C@H](Cc3ccccc3)CN2)cc1` was tested, and the Activity (Candida albicans [4]) was “inactive” and the Activity (Candida albicans [1]) was “inactive”.

In the case of `c1ccc(C[C@@H]2CN[C@H](Cc3ccccc3)CN2)cc1`, the Activity (Candida albicans [4]) is reported as “inactive” and the Activity (Candida albicans [1]) is reported as “inactive”.

`Oc1ccc(C[C@@H]2CN[C@H](Cc3ccc(O)cc3)CN2)cc1` was tested, and the Activity (Candida albicans [1]) was “inactive”, the Activity (Candida albicans [2]) was “inactive” and the Activity (Candida albicans [3]) was “inactive”.

In the case of `Oc1ccc(C[C@H]2CN[C@@H](Cc3ccc(O)cc3)CN2)cc1`, the Activity (Candida albicans [1]) is reported as “inactive”, the Activity (Candida albicans [2]) is reported as “inactive” and the Activity (Candida albicans [3]) is reported as “inactive”.
